Data set [1] deals with Mycobacterium tuberculosis. Briefly: Antimycobacterial activity against replicating Mycobacterium tuberculosis H37Rv ATCC 27294 incubated for 7 days by microplate alamar blue assay. The note with it: H37Rv ATCC 27294, 168 h, time 7 day. It counts as functional. In a few lines:
(§1)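 H37Rv (ATCC 27294) in 7H12 broth (7H9 with casitone, BSA, catalase, palmitic acid). Compounds from DMSO in twofold serial dilution; final inoculum 3 to 5 X10⁵ cells/mL; 7 days at 37°C. Resazurin plus Tween 80 added, 18–24 h more at 37°C. Fluorescence read at 530 nm excitation/590 nm emission. MIC is the lowest concentration giving 90% fluorescence reduction versus untreated bacteria.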

Data set [2] relates to Mycobacterium tuberculosis. Briefly: Antimycobacterial activity against non-replicating Mycobacterium tuberculosis H37Rv ATCC 27294 incubated for 10 days under anaerobic condition followed by treatment under aerobic condition and measured on day 11 by luminescence based low oxygen recovery assay. It counts as functional. As to conditions: H37Rv ATCC 27294, 264 h, time 11 day. In a few lines: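 Low-oxygen recovery assay with H37Rv carrying autoluminescent LuxABCDE plasmid, adapted to low oxygen. Cells in 7H12 broth, sonicated 15 s, inoculum 5 x 10⁵ to 2 x 10⁶ CFU/mL, with twofold compound dilutions. Anaerobic (<0.16% O₂; 10% H₂, 5% CO₂, N₂) at 37°C for 10 days, then 28 h aerobic recovery (5% CO₂ air). Luminescence read day 11; MIC at 90% signal reduction versus untreated controls.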

Data set [3] concerns Mycobacterium tuberculosis. Briefly: Antibacterial activity against Mycobacterium tuberculosis H37Rv incubated for 7 days by alamar blue reagent based fluorescence plate reader analysis. It is filed as functional. The note with it: 168 h, time 7 day. In a few lines:
as §1

Data set [4] relates to Mycobacterium tuberculosis. Briefly: Antimycobacterial activity against Mycobacterium tuberculosis H37Ra by microplate alamar blue assay. It counts as functional.
A short description of data set [5]: Cytotoxicity against human HepG2 cells assessed as reduction in cell viability by alamar blue assay. It is filed as toxicity, cell-based. In a few lines: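 HepG2 cells grown in Glutamax DMEM with 10% (v/v) FBS and antibiotics, seeded in 96-well plates at 37°C, 5% CO₂. Viability measured by Alamar Blue staining per manufacturer's protocol; CC₅₀ derived.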
Data set [6] has as its system Mycobacterium tuberculosis. The experiment in a line: Antibacterial activity against Mycobacterium tuberculosis H37Rv. It counts as functional. In a few lines:
as §1

The test system of data set [7] is Mycobacterium tuberculosis. Briefly: Antibacterial activity against Mycobacterium tuberculosis H37Rv ATCC 27294 by microplate alamar blue assay. It counts as functional. Put shortly: as §1

Each structure is given as a SMILES string. Converted amounts (≈) assume the structure as drawn. Bounds are passed on as bounds.

With `O=C(Nc1nc2ccccc2c2ccccc12)c1cccc(Cl)c1`, the MIC in data set [1] and in data set [2] was > 300 µM in each case.
In data set [3], `Cc1ccc2nc(C)c(C(=O)NCCCC3CCCCC3)n2c1` registered an MIC of 0.1 µM (≈ 0.0313 µg/mL).
In the case of `O=C(Nc1ccc(Cl)cn1)c1cccc(C(F)(F)F)c1`, in data set [4], it took 109 µM (≈ 32.7 µg/mL) to inhibit growth (MIC).
Turning to `O=C(Cc1c[nH]c2ccccc12)Nc1nc2ccccc2c2ccccc12`, the minimal inhibitory concentration (MIC) was 125 µM (≈ 44.1 µg/mL) in data set [1] and 69 µM (≈ 24.2 µg/mL) in data set [2]. In addition, the CC50 in data set [5] turned out to be 32.1 µM.
For `N#Cc1ccc(Cn2cc(CNC(=O)c3cn4ccccc4n3)nn2)cc1`, the minimum inhibitory concentration (MIC) in data set [6] is 1560 µM (≈ 558 µg/mL).
Regarding `CCc1ccc(-n2cc(CNC(=O)c3c(C)nc4c5ccccc5c5ccccc5n34)nn2)cc1`, the MIC in data set [1] and in data set [2] was > 217 µM in each case.
For the compound `O=C(/C=C/c1ccccc1)Nc1nc2ccccc2c2ccccc12`, the MIC in data set [1] and in data set [2] was > 308 µM each time.
With `NNC(=O)c1ccncc1` [ISONIAZID], the results for the MIC in data set [1] and in data set [2] were 2.62 µM (≈ 0.36 µg/mL) and 560 µM (≈ 76.8 µg/mL), respectively.
On to `O=C(Cc1ccc(Br)cc1)Nc1nc2ccccc2c2ccccc12`, for which the MIC in data set [1] and in data set [2] was > 256 µM in each case. Also, in data set [5], the CC50 was > 50 µM.
Turning to `CCc1nc2ccc(C)cn2c1C(=O)NCCOc1ccc(N2CCC(=NOC)CC2)cc1`, the MIC in data set [7] was < 0.035 µM.
Consider `O=C(CCCc1c[nH]c2ccccc12)Nc1nc2ccccc2c2ccccc12`, for which the MIC in data set [1] was 70.6 µM (≈ 26.8 µg/mL); in data set [2] it was 218 µM (≈ 82.8 µg/mL). In data set [5], the 50% cytotoxic concentration (CC50) was found to be 30 µM.
For `COc1nc2ccc(Br)cc2cc1[C@@H](c1ccccc1)[C@@](O)(CCN(C)C)c1cccc2ccccc12` [BEDAQUILINE], the MIC came to 0.054 µM (≈ 0.03 µg/mL) in data set [1] and 0.216 µM (≈ 0.12 µg/mL) in data set [2].
In the case of `O=C(Cc1ccccc1)Nc1nc2ccccc2c2ccccc12`, the MIC was 294 µM (≈ 91.8 µg/mL) in data set [1] and 267 µM (≈ 83.5 µg/mL) in data set [2]. Moreover, the CC50 in data set [5] is > 50 µM.
In the case of `C#CCNC(=O)c1c(C)nc2c3ccccc3c3ccccc3n12`, the MIC in data set [1] and in data set [2] was > 319 µM throughout.
As for `C#CCCC(=O)Nc1nc2ccccc2c2ccccc12`, the MIC in data set [1] and in data set [2] was > 365 µM in each case. Moreover, the CC50 in data set [5] is 22.6 µM.
On to `O=C(Nc1nc2ccccc2c2ccccc12)c1cnccn1`, for which the MIC in data set [1] and in data set [2] was > 333 µM in each case. The CC50 in data set [5] turned out to be 53 µM.
With `Cc1cc(C)cc(-n2cc(CNC(=O)c3c(C)nc4c5ccccc5c5ccccc5n34)nn2)c1`, the figures for the MIC in data set [1] and in data set [2] were > 217 µM and 208 µM (≈ 95.9 µg/mL), respectively. The CC50 in data set [5] came to 90.7 µM.
With `CCCCCC(=O)Nc1nc2ccccc2c2ccccc12`, the MIC is > 342 µM in data set [1] and 79.8 µM (≈ 23.3 µg/mL) in data set [2]. The CC50 in data set [5] amounted to 79.5 µM.
For the compound `O=C(NCc1ccc(N2CCC(Cl)CC2)cc1)c1cc([N+](=O)[O-])cc([N+](=O)[O-])c1`, the minimum inhibitory concentration (MIC) in data set [7] is 0.038 µM (≈ 0.0159 µg/mL).
Regarding `CCCCCCCC(=O)Nc1nc2ccccc2c2ccccc12`, the MIC in data set [1] is > 312 µM; in data set [2] it was 300 µM (≈ 96.2 µg/mL). In addition, the CC50 in data set [5] was > 50 µM.
`COc1ccc(-n2cc(CNC(=O)c3c(C)nc4c5ccccc5c5ccccc5n34)nn2)c([N+](=O)[O-])c1`: the minimum inhibitory concentration (MIC) in data set [1] was 94 µM (≈ 47.7 µg/mL); in data set [2], 106 µM (≈ 53.6 µg/mL).
As to `Cc1nc2c3ccccc3c3ccccc3n2c1C(=O)NCc1cn(-c2ccccc2Cl)nn1`, the MIC in data set [1] and in data set [2] was > 214 µM throughout.
On to `Nc1nc2ccccc2c2ccccc12`, for which the MIC in data set [1] is 61.3 µM (≈ 11.9 µg/mL); in data set [2], 62.1 µM (≈ 12.1 µg/mL). Besides, the CC50 in data set [5] amounted to 30.5 µM.
On the same counts, the results for `Nc1cccc(C(=O)Nc2nc3ccccc3c3ccccc23)c1` are 150 µM (≈ 46.9 µg/mL), 151 µM (≈ 47.2 µg/mL) and 56.9 µM.
On the same counts, the results for `Cc1nc2c3ccccc3c3ccccc3n2c1C(=O)NCc1cn(-c2cccc([N+](=O)[O-])c2)nn1` are 84.3 µM (≈ 40.2 µg/mL), 87.4 µM (≈ 41.7 µg/mL) and 71.9 µM.
As to `Cc1nc2c3ccccc3c3ccccc3n2c1C(=O)NCc1cn(-c2cccc(C(F)(F)F)c2)nn1`, the MIC in data set [1] was determined as 184 µM (≈ 92 µg/mL); in data set [2] it was 89.5 µM (≈ 44.8 µg/mL). Also, in data set [5], the CC50 stood at 82.3 µM.
For the compound `Cc1nc2c3ccccc3c3ccccc3n2c1C(=O)NCc1cn(-c2ccc([N+](=O)[O-])cc2Br)nn1`, the minimal inhibitory concentration (MIC) in data set [1] and in data set [2] was 180 µM (≈ 100 µg/mL) in each case.
On to `Cc1ccc(-n2cc(CNC(=O)c3c(C)nc4c5ccccc5c5ccccc5n34)nn2)cc1C`, for which the MIC in data set [1] is 41.5 µM (≈ 19.1 µg/mL); in data set [2], 78.8 µM (≈ 36.3 µg/mL).
In the case of `Cc1nc2c3ccccc3c3ccccc3n2c1C(=O)NCc1cn(-c2ccc(C(F)(F)F)cc2)nn1`, the MIC was > 200 µM in data set [1] and 93 µM (≈ 46.5 µg/mL) in data set [2]. In data set [5], the CC50 is 84.4 µM.
Turning to `O=C(Nc1nc2ccccc2c2ccccc12)c1ccccc1I`, the MIC in data set [1] and in data set [2] was > 236 µM each time.
Consider `CO[C@H]1/C=C/O[C@@]2(C)Oc3c(C)c(O)c4c(O)c(c(/C=N/N5CCN(C)CC5)c(O)c4c3C2=O)NC(=O)/C(C)=C\C=C\[C@H](C)[C@H](O)[C@@H](C)[C@@H](O)[C@@H](C)[C@H](OC(C)=O)[C@@H]1C` [RIFAMPIN], for which the MIC in data set [1] worked out at 0.073 µM (≈ 0.0601 µg/mL); in data set [2] it was 0.145 µM (≈ 0.119 µg/mL).
On to `Nc1ccc(C(=O)Nc2nc3ccccc3c3ccccc23)cc1`, for which the results for the MIC in data set [1] and in data set [2] were 78.3 µM (≈ 24.5 µg/mL) and 85.8 µM (≈ 26.9 µg/mL), respectively. Also, the CC50 in data set [5] is 32.1 µM.
Take `Cc1nc2c3ccccc3c3ccccc3n2c1C(=O)NCc1cn(-c2ccc(Cl)c(Cl)c2[N+](=O)[O-])nn1`: the MIC in data set [1] and in data set [2] was > 183 µM throughout.

For the origin of these results see ChEMBL document CHEMBL5329165, “Design, synthesis and biological evaluation of phenanthridine amide and 1,2,3-triazole analogues against Mycobacterium tuberculosis” (RSC Med Chem, 2023).
